Data set [1] relates to A549. Put plainly: Antitumour activity against human A549 cells xenografted in BALB/c nude mouse assessed as tumour volume at 30 mg/kg, ip administered every other day measured at day 26 by electronic caliper method (reference value: 2006.37 mm3). It is filed as functional. (In xenograft studies the graft and the host belong to different species.)
Data set [2] can be described thus: Solubility of compound in water. It is filed as physicochemical. Conditions: buffer.
Data set [3] deals with A549. Put plainly: Antitumour activity against human A549 cells xenografted in BALB/c nude mouse assessed as tumour growth inhibition at 30 mg/kg, ip administered every other day measured at day 26 by electronic caliper method relative to control. In kind it is functional. The note with it: 624 h, read-out: GI.
Data set [4] can be described thus: Toxicity in BALB/c nude mouse xenografted with human A549 cells assessed as effect on body weight at 30 mg/kg, ip administered every other day measured for 26 days. It is filed as organism-based. Conditions: in vivo, 624 h.
Data set [5] relates to A549. In words: Antitumour activity against human A549 cells xenografted in BALB/c nude mouse assessed as tumour weight at 30 mg/kg, ip administered every other day measured at day 26 by electronic caliper method (reference value: 1.894 g). In kind it is functional.
Another data set has as its system HCT-116. In words: Antiproliferative activity against human HCT116 cells assessed as cell growth inhibition measured after 48 hrs by MTT assay. In kind it is functional, cell-based. Conditions: HCT-116, 48 h. The procedure, abridged: (§1)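 Cancer cell lines exposed to compounds for 48 h; viability read by MTT assay. IC50 reported as mean ± SD from at least three independent experiments.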
Background: Tetrazolium assays rely on reduction of a dye to a coloured formazan, in cell work by metabolically active cells.

Another data set has as its system MDA-MB-231. In words: Antiproliferative activity against human MDA-MB-231 cells assessed as cell growth inhibition measured after 48 hrs by MTT assay. It is filed as functional, cell-based. The note with it: MDA-MB-231, 48 h. The procedure, abridged:
as §1

A further data set has as its system HeLa. Put plainly: Antiproliferative activity against human HeLa cells assessed as cell growth inhibition measured after 48 hrs by MTT assay. In kind it is functional, cell-based. The method, boiled down: as §1
Data set [6] deals with A549. In words: Antiproliferative activity against human A549 cells assessed as cell growth inhibition measured after 48 hrs by MTT assay. It is filed as functional, cell-based. Conditions: A549, 48 h. The procedure, abridged:
as §1

Another data set has as its system HepG2. Put plainly: Antiproliferative activity against human HepG2 cells assessed as cell growth inhibition measured after 48 hrs by MTT assay. It is filed as functional, cell-based. Conditions: HepG2, 48 h. The procedure, abridged: as §1
Data set [7] is described as follows: Half-life in Sprague-Dawley rat liver microsomes in presence of NADPH by HPLC-UV-MS analysis. In kind it is ADME, Microsome. The procedure, abridged:
(§2)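 Compound incubated with rat liver microsomes in buffer containing an NADPH regenerating system. Percentage of parent remaining was determined at time points up to 180 min, and half-life was derived.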
(In general: Microsomes from liver hold many membrane-bound enzymes, among them those of drug oxidation.)

Data set [8] can be described thus: Metabolic stability in Sprague-Dawley rat liver microsomes assessed as parent compound remaining after 90 mins in presence of NADPH by HPLC-UV-MS analysis. The note with it: read-out: Stability. It is filed as ADME, Microsome. The procedure, abridged: as §2
Data set [9] in a line: Metabolic stability in Sprague-Dawley rat liver microsomes assessed as parent compound remaining after 150 mins in presence of NADPH by HPLC-UV-MS analysis. It is filed as ADME, Microsome. The method, boiled down:
as §2

A further data set in a line: in vitro. Conditions: Sprague-Dawley, rat, liver microsomes.
Data set [10] can be described thus: Metabolic stability in Sprague-Dawley rat liver microsomes assessed as parent compound remaining after 60 mins in presence of NADPH by HPLC-UV-MS analysis. It is filed as ADME, Microsome. The note with it: read-out: Stability. The method, boiled down:
as §2

Data set [11] in a line: Metabolic stability in Sprague-Dawley rat liver microsomes assessed as parent compound remaining after 30 mins in presence of NADPH by HPLC-UV-MS analysis. Conditions: read-out: Stability. It is filed as ADME, Microsome. The procedure, abridged:
as §2

The nature of data set [12]: Metabolic stability in Sprague-Dawley rat liver microsomes assessed as parent compound remaining after 120 mins in presence of NADPH by HPLC-UV-MS analysis. It is filed as ADME, Microsome. Conditions: read-out: Stability. The procedure, abridged:
as §2

Each structure is given as a SMILES string. pIC50: −log10 of the molar value. Where only a bound is given, the exact number is not on record here.

One may read the pIC50 as −log10 of the IC50, conventionally taken in molar units. The term half-life denotes the time needed for the level to fall by half in the phase considered.

With `COc1cc(C2=NCC(=O)Nc3c2ccc(OC)c3OP(=O)([O-])[O-])cc([Se]C)c1OC.[Na+].[Na+]`, the Activity in the data set with A549 [1] was 215.2 mm3; in data set [4] it was “Non-Toxic”; in the data set with A549 [5] it was 0.201 g. The solubility entry in data set [2] is given as “Soluble”. The inhibition in vivo at 30 mg/kg in the data set with A549 [3] amounted to 89.3%.
`COc1cc(-c2cc(=O)[nH]c3c(O)c(OC)ccc23)cc(SC)c1OC`: the pIC50 with HCT-116 is 7.54; in the data set with MDA-MB-231, 7.15; in the data set on HeLa, 7.45; in the data set on A549 [6], 7.21; with HepG2, 7.29.
For the compound `COc1cc(C2=NCC(=O)Nc3c2ccc(OC)c3OP(=O)([O-])[O-])cc(SC)c1OC.[Na+].[Na+]`, the values for the Activity (in the data set on A549 [1]; in data set [4]; with A549 [5]) were 369.25 mm3, “Non-Toxic” and 0.373 g, respectively. Besides, the solubility result in data set [2] is “Soluble”. For the same compound, in the data set on A549 [3], the inhibition in vivo at 30 mg/kg was 79.3%.
Consider `COc1ccc2c(c1O)NC(=O)C(C)N=C2c1cc(OC)c(OC)c(SC)c1` (centres undefined), for which the pIC50 in the data set on HCT-116 is 7.05; with MDA-MB-231, 6.53; with HeLa, 5.97; in the data set on A549 [6] it was 7.03; in the data set with HepG2, 6.53.
`COc1ccc2c(c1O)NC(=O)CN=C2c1ccc(OC)c2c1OC(C)(C)C=C2`: the pIC50 in the data set on HCT-116 is 6.68; in the data set with MDA-MB-231, 5.43; in the data set on HeLa, 5.73; with A549 [6], 6.36; in the data set on HepG2, 5.34.
Take `COc1ccc2c(c1O)NC(=O)CN=C2c1cc(OC)c(OC)c(OC)c1`: the pIC50 with HCT-116 is 7.78; with MDA-MB-231 it was 7.26; in the data set with HeLa, 7.74; with A549 [6] it was 8.04; with HepG2 it was 7.80. The half-life in data set [7] worked out at 2.62 h. In data set [8], the remaining at 1.5 h was found to be 76.2%. Moreover, the remaining at 2.5 h in data set [9] (Sprague-Dawley, liver microsomes, read-out: Stability) amounted to 55.2%. The same compound yielded a remaining at 3 h in the data set “in vitro” of 49.9%. In addition, in [10], the remaining at 1 h is 85.5%. Besides, the remaining at 0.5 h in [11] is 94.3%. Further, the remaining at 2 h in data set [12] stood at 65.3%.
As for `COc1cc(C2=NCC(=O)Nc3c2ccc(OC)c3OP(=O)([O-])[O-])cc(OC)c1OC.[Na+].[Na+]`, the Activity came out at 408.17 mm3 in the data set on A549 [1] and 0.415 g in the data set with A549 [5]. Besides, the inhibition in vivo at 30 mg/kg with A549 [3] was 77.7%.
Regarding `COc1ccc2c(c1O)NC(=O)CN=C2c1cc(OC)c(OC)c(N(C)C)c1`, the pIC50 in the data set with HCT-116 was 7.28; in the data set on MDA-MB-231, 7.04; with HeLa, 7.26; with A549 [6] it was 7.18; in the data set with HepG2, 7.28.
For the compound `COc1ccc2c(c1O)NC(=O)CN=C2c1cc(OC)c(OC)c(SC)c1`, the pIC50 in the data set with HCT-116 is 7.97; with MDA-MB-231 it was 7.61; in the data set with HeLa, 7.78; with A549 [6] it was 7.73; with HepG2, 7.85.
For `COc1ccc2c(c1O)NC(=O)CN=C2c1cc2c(c(OC)c1)OC(C)(C)C=C2` the same measures were 7.86, 7.16, 7.46, 7.25 and 7.52.
For `COc1cc(-c2c(C)c(=O)[nH]c3c(O)c(OC)ccc23)cc(SC)c1OC` the same measures were 6.64, 6.88, 6.80, 7.07 and 6.52.
As for `COc1ccc(/C=C\c2cc(OC)c(OC)c(OC)c2)cc1O` [COMBRETASTATIN A4], the half-life in data set [7] was below 1 h. Also, the remaining at 1.5 h in [8] stood at 21.6%. Further, the Stability result in data set [9] (microsomes, 2.5 h) was “Unstable”. Moreover, the remaining at 1 h in data set [10] was 36.4%. Moreover, in [11], the remaining at 0.5 h amounted to 66.3%. Also, in data set [12], the remaining at 2 h stood at 17.9%.
Regarding `COc1cc(-c2cc(=O)[nH]c3c(O)c(OC)ccc23)cc([Se]C)c1OC`, the pIC50 in the data set on HCT-116 is 6.91; in the data set with MDA-MB-231, 7.16; with HeLa, 7.29; with A549 [6], 7.22; with HepG2 it was 7.66.
With `COc1ccc(/C=C\c2cc(OC)c(OC)c(OC)c2)cc1OP(=O)([O-])[O-].[Na+].[Na+]` [FOSBRETABULIN DISODIUM], the results for the Activity in the data set with A549 [1] and in the data set with A549 [5] were 984.86 mm3 and 0.879 g, respectively. Also, the inhibition in vivo at 30 mg/kg with A549 [3] was found to be 52.8%.

Source of the values: ChEMBL document CHEMBL4359917, “Design, synthesis, and biological evaluation of novel benzodiazepine derivatives as anticancer agents through inhibition of tubulin polymerization in vitro and in vivo” (Eur J Med Chem, 2019).
